Source: ChEMBL document CHEMBL4130613, “Identification and Proposed Relative and Absolute Configurations of Niphimycins C-E from the Marine-Derived Streptomyces sp. IMB7-145 by Genomic Analysis” (J Nat Prod, 2018)
Values after ≈ are worked out from the molar mass of the structure shown. Active and inactive are the calls of the source. No cut-off for these calls is given here.

Assays:
Enterococcus faecalis [1] = assay: Antibacterial activity against vancomycin-resistant Enterococcus faecalis 09-9 after 18 hrs by agar dilution method; type: functional
[2] = test system: Staphylococcus epidermidis; assay: Antibacterial activity against methicillin-resistant Staphylococcus epidermidis 12-8 after 18 hrs by agar dilution method; type: functional
Enterococcus faecalis [3] = assay: Antibacterial activity against vancomycin-resistant Enterococcus faecalis ATCC 51299 after 18 hrs by agar dilution method; type: functional
Staphylococcus aureus [4] = assay: Antibacterial activity against methicillin-resistant Staphylococcus aureus ATCC 33591 after 18 hrs by agar dilution method; type: functional
Escherichia coli [5] = assay: Antibacterial activity against extended-spectrum beta-lactamase-negative Escherichia coli ATCC 25922 after 18 hrs by agar dilution method; type: functional; conditions: ATCC 25922, 18 h
Klebsiella pneumoniae [6] = assay: Antibacterial activity against NDM-1 positive Klebsiella pneumoniae ATCC BAA-2146 after 18 hrs by agar dilution method; type: functional; conditions: ATCC BAA-2146, 18 h
Enterococcus faecium [7] = assay: Antibacterial activity against vancomycin-resistant Enterococcus faecium 12-1 after 18 hrs by agar dilution method; type: functional
Pseudomonas aeruginosa [8] = assay: Antibacterial activity against Pseudomonas aeruginosa PAO1 after 18 hrs by agar dilution method; type: functional; conditions: PAO1, 18 h
Proteus mirabilis = assay: Antibacterial activity against Proteus mirabilis 12-6 after 18 hrs by agar dilution method; type: functional; conditions: 12-6, 18 h
Escherichia coli [9] = assay: Antibacterial activity against extended-spectrum beta-lactamase-negative Escherichia coli 12-14 after 18 hrs by agar dilution method; type: functional; conditions: 12-14, 18 h
Citrobacter freundii = assay: Antibacterial activity against Citrobacter freundii ATCC 43864 after 18 hrs by agar dilution method; type: functional; conditions: ATCC 43864, 18 h
Proteus vulgaris = assay: Antibacterial activity against Proteus vulgaris ATCC 29905 after 18 hrs by agar dilution method; type: functional; conditions: ATCC 29905, 18 h
Klebsiella pneumoniae [10] = assay: Antibacterial activity against extended-spectrum beta-lactamase-positive Klebsiella pneumoniae ATCC 700603 after 18 hrs by agar dilution method; type: functional; conditions: Klebsiella pneumoniae, 700603, 18 h
Escherichia coli [11] = assay: Antibacterial activity against extended-spectrum beta-lactamase-negative Escherichia coli 1515 after 18 hrs by agar dilution method; type: functional; conditions: Escherichia coli, 1515, 18 h
Staphylococcus aureus [12] = assay: Antibacterial activity against methicillin-resistant Staphylococcus aureus 12-33 after 18 hrs by agar dilution method; type: functional
Morganella morganii = assay: Antibacterial activity against Morganella morganii ATCC 25830 after 18 hrs by agar dilution method; type: functional; conditions: ATCC 25830, 18 h
[13] = test system: Stenotrophomonas maltophilia; assay: Antibacterial activity against Stenotrophomonas maltophilia ATCC 13636 after 18 hrs by agar dilution method; type: functional; conditions: ATCC 13636, 18 h
Escherichia coli [14] = assay: Antibacterial activity against extended-spectrum beta-lactamase-positive Escherichia coli 12-15 after 18 hrs by agar dilution method; type: functional; conditions: 12-15, 18 h
Klebsiella pneumoniae [15] = assay: Antibacterial activity against extended-spectrum beta-lactamase-negative Klebsiella pneumoniae 7 after 18 hrs by agar dilution method; type: functional; conditions: Klebsiella pneumoniae, 7, 18 h
Klebsiella aerogenes = assay: Antibacterial activity against Enterobacter aerogenes ATCC 13048 after 18 hrs by agar dilution method; type: functional; conditions: ATCC 13048, 18 h
Candida albicans = assay: Antifungal activity against Candida albicans ATCC 10231 after 18 hrs by agar dilution method; type: functional; conditions: ATCC 10231, 18 h
Serratia marcescens = assay: Antibacterial activity against Serratia marcescens ATCC 21074 after 18 hrs by agar dilution method; type: functional; conditions: ATCC 21074, 18 h
HeLa = assay: Cytotoxicity against human HeLa cells after 48 hrs by SRB assay; type: functional, cell-based
Summary of the method: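 HeLa human cervical carcinoma cells obtained from ATCC. Cytotoxicity was read by sulforhodamine B staining following an earlier published protocol, with doxorubicin hydrochloride as positive control. Values are reported as IC50.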

Klebsiella pneumoniae [16] = assay: Antibacterial activity against extended-spectrum beta-lactamase-positive Klebsiella pneumoniae 12-8 after 18 hrs by agar dilution method; type: functional; conditions: 12-8, 18 h
Enterobacter cloacae = assay: Antibacterial activity against Enterobacter cloacae ATCC 43560 after 18 hrs by agar dilution method; type: functional; conditions: ATCC 43560, 18 h
Pseudomonas aeruginosa [17] = assay: Antibacterial activity against Pseudomonas aeruginosa 12-16 after 18 hrs by agar dilution method; type: functional; conditions: 12-16, 18 h
Pseudomonas aeruginosa [18] = assay: Antibacterial activity against Pseudomonas aeruginosa ATCC 27853 after 18 hrs by agar dilution method; type: functional; conditions: ATCC 27853, 18 h
Klebsiella pneumoniae [19] = assay: Antibacterial activity against extended-spectrum beta-lactamase-negative Klebsiella pneumoniae 12-4 after 18 hrs by agar dilution method; type: functional; conditions: 12-4, 18 h
Providencia rettgeri = assay: Antibacterial activity against Providencia rettgeri ATCC 31052 after 18 hrs by agar dilution method; type: functional; conditions: ATCC 31052, 18 h
Enterococcus faecium [20] = assay: Antibacterial activity against vancomycin-resistant Enterococcus faecium ATCC 700221 after 18 hrs by agar dilution method; type: functional
[21] = test system: Acinetobacter calcoaceticus; assay: Antibacterial activity against Acinetobacter calcoaceticus ATCC 19606 after 18 hrs by agar dilution method; type: functional; conditions: ATCC 19606, 18 h

Structure (SMILES)	Activity (Enterococcus faecalis [1])	Activity [2]	Activity (Enterococcus faecalis [3])	Activity (Staphylococcus aureus [4])	MIC (Escherichia coli [5])	MIC (Klebsiella pneumoniae [6])	Activity (Enterococcus faecium [7])	MIC (Pseudomonas aeruginosa [8])	MIC (Proteus mirabilis)	MIC (Escherichia coli [9])	MIC (Citrobacter freundii)	MIC (Proteus vulgaris)	MIC (Klebsiella pneumoniae [10])	MIC (Escherichia coli [11])	Activity (Staphylococcus aureus [12])	MIC (Morganella morganii)	MIC [13]	MIC (Escherichia coli [14])	MIC (Klebsiella pneumoniae [15])	MIC (Klebsiella aerogenes)	also measured
CNC(=N)NCCC/C=C/CCC[C@H](C)C[C@H](C)[C@@H](O)[C@@H](C)/C=C/C=C/[C@@H](O)[C@@H](C)[C@H](O)C[C@@H](O)C[C@H](O)C[C@@H](O)C[C@H](O)[C@@H](O)C(O)C[C@@H](O)[C@@H](C)CC[C@H](O)[C@@H](C)[C@@H](O)C[C@@H](O)[C@@H](C)/C=C/[C@@H](O)[C@@H](C)C(=O)O (stereo partly drawn)	Active	Active	Active	Active	> 64 µg/mL	> 64 µg/mL	Active	> 64 µg/mL	> 64 µg/mL	> 64 µg/mL	> 64 µg/mL	> 64 µg/mL	> 64 µg/mL	> 64 µg/mL	Active	> 64 µg/mL	> 64 µg/mL	> 64 µg/mL	> 64 µg/mL	> 64 µg/mL	MIC (Candida albicans): 8 to 32 µg/mL (≈ 7.43 to 29.7 µM); MIC (Serratia marcescens): > 64 µg/mL; IC50 (HeLa): > 10 µM; MIC (Klebsiella pneumoniae [16]): > 64 µg/mL; MIC (Enterobacter cloacae): > 64 µg/mL; MIC (Pseudomonas aeruginosa [17]): > 64 µg/mL; MIC (Pseudomonas aeruginosa [18]): > 64 µg/mL; MIC (Klebsiella pneumoniae [19]): > 64 µg/mL; MIC (Providencia rettgeri): > 64 µg/mL; Activity (Enterococcus faecium [20]): Active; MIC [21]: > 64 µg/mL
CNC(=N)NCCC/C=C/CCC[C@H](C)C[C@H](C)[C@H]1OC(=O)[C@H](C)[C@H](O)/C=C/[C@H](C)[C@H](O)C[C@H](O)[C@H](C)[C@@H](O)CC[C@H](C)[C@H](O)C[C@]2(OC)O[C@H](C[C@@H](OC(=O)CC(=O)O)C[C@H](O)C[C@@H](O)[C@H](C)[C@H](O)/C=C/C=C/[C@@H]1C)C[C@H](O)[C@H]2O	Active	Active	Active	Active	> 64 µg/mL	> 64 µg/mL	Active	> 64 µg/mL	> 64 µg/mL	> 64 µg/mL	> 64 µg/mL	> 64 µg/mL	> 64 µg/mL	> 64 µg/mL	Active	> 64 µg/mL	> 64 µg/mL	> 64 µg/mL	> 64 µg/mL	> 64 µg/mL	MIC (Candida albicans): 8 to 32 µg/mL (≈ 6.92 to 27.7 µM); MIC (Serratia marcescens): > 64 µg/mL; IC50 (HeLa): 3 to 9 µM; MIC (Klebsiella pneumoniae [16]): > 64 µg/mL; MIC (Enterobacter cloacae): > 64 µg/mL; MIC (Pseudomonas aeruginosa [17]): > 64 µg/mL; MIC (Pseudomonas aeruginosa [18]): > 64 µg/mL; MIC (Klebsiella pneumoniae [19]): > 64 µg/mL; MIC (Providencia rettgeri): > 64 µg/mL; Activity (Enterococcus faecium [20]): Active; MIC [21]: > 64 µg/mL
CNC(=N)NCCC/C=C/CCC[C@H](C)C[C@H](C)[C@H]1OC(=O)[C@H](C)[C@H](O)/C=C/[C@H](C)[C@H](O)C[C@H](O)[C@H](C)[C@@H](O)CC[C@H](C)[C@H](O)C[C@]2(O)O[C@H](C[C@@H](OC(=O)CC(=O)O)C[C@H](O)C[C@@H](O)[C@H](C)[C@H](O)/C=C/C=C/[C@@H]1C)C[C@H](OC(=O)CC(=O)O)[C@H]2O	Active	Active	Active	Active	> 64 µg/mL	> 64 µg/mL	Active	> 64 µg/mL	> 64 µg/mL	> 64 µg/mL	> 64 µg/mL	> 64 µg/mL	> 64 µg/mL	> 64 µg/mL	Active	> 64 µg/mL	> 64 µg/mL	> 64 µg/mL	> 64 µg/mL	> 64 µg/mL	MIC (Candida albicans): 8 to 32 µg/mL (≈ 6.51 to 26 µM); MIC (Serratia marcescens): > 64 µg/mL; IC50 (HeLa): 3 to 9 µM; MIC (Klebsiella pneumoniae [16]): > 64 µg/mL; MIC (Enterobacter cloacae): > 64 µg/mL; MIC (Pseudomonas aeruginosa [17]): > 64 µg/mL; MIC (Pseudomonas aeruginosa [18]): > 64 µg/mL; MIC (Klebsiella pneumoniae [19]): > 64 µg/mL; MIC (Providencia rettgeri): > 64 µg/mL; Activity (Enterococcus faecium [20]): Active; MIC [21]: > 64 µg/mL
